Assay results from ChEMBL document CHEMBL2331250, “Synthesis of an MIF-1 analogue containing enantiopure (S)-α-trifluoromethyl-proline and biological evaluation on nociception” (Eur J Med Chem, 2013).
Active and inactive are the calls of the source. Residues, ends and D or L forms follow the SMILES beside them.

Experiments:
Assay type in all cases: functional, organism-based
Rattus norvegicus [1] = assay: Analgesic activity in Wistar rats assessed as increase in latency of response to pain at 1 mg/kg, ip treated 20 mins after 1 mg/kg, ip NO donor, L-arginine challenge measured after 15 to 45 mins by hot plate test
In short: (§1)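 Male Wistar rats (180–200 g), 12 h light/dark cycle, food and water ad libitum, tested 09.00–12.00, five rats per group. Peptide given i.p. in sterile 0.9% saline. Pretreatment agents (naloxone or L-Arg at 1 mg/kg, L-NAME at 10 mg/kg, i.p.) were given 20 min before the peptide. Readings began 15 min after peptide injection. Hot plate at 55 ± 0.5 °C; latency measured to first paw licking or jump; 30 s cut-off. Mean ± S.E.M., ANOVA, P < 0.05.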

Rattus norvegicus [2] = assay: Analgesic activity in Wistar rats assessed as increase in latency of response to pain at 1 mg/kg, ip treated 20 mins after 10 mg/kg, ip NOS inhibitor, L-NAME challenge measured after 15 to 45 mins by hot plate test; in short: as §1
Rattus norvegicus [3] = assay: Analgesic activity in Wistar rats assessed as increase in mechanical nociceptive threshold at 1 mg/kg, ip treated 20 mins after 1 mg/kg, ip NO donor, L-arginine challenge measured after 15 to 45 mins by paw pressure test
In short: (§2)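 Male Wistar rats (180–200 g), five per group, tested 09.00–12.00. Peptide given i.p. in sterile 0.9% saline. Pretreatment agents (naloxone or L-Arg at 1 mg/kg, L-NAME at 10 mg/kg, i.p.) were given 20 min before the peptide. Readings began 15 min after peptide injection. Randall-Selitto analgesimeter applied pressure to the hind paw; threshold was the pressure (g) eliciting squeak or struggle; 500 g cut-off. Mean ± S.E.M., ANOVA.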

Rattus norvegicus [4] = assay: Analgesic activity in Wistar rats assessed as increase in mechanical nociceptive threshold at 1 mg/kg, ip treated 20 mins after 10 mg/kg, ip NOS inhibitor, L-NAME challenge measured after 15 to 45 mins by paw pressure test; in short: as §2
Rattus norvegicus [5] = assay: Analgesic activity in Wistar rats assessed as increase in latency of response to pain at 1 mg/kg, ip treated 20 mins after 1 mg/kg, ip […] opiate receptor antagonist, naloxone challenge measured after 15 to 30 mins by hot plate test; in short: as §1
Rattus norvegicus [6] = assay: Analgesic activity in Wistar rats assessed as increase in mechanical nociceptive threshold at 1 mg/kg, ip treated 20 mins after 1 mg/kg, ip […] opiate receptor antagonist, naloxone challenge measured after 15 to 30 mins by paw pressure test; in short: as §2
Rattus norvegicus [7] = assay: Analgesic activity in Wistar rats assessed as increase in latency of response to pain at 1 mg/kg, ip measured after 15 mins by hot plate test; design: dose 1 mg/kg; in short: as §1
Rattus norvegicus [8] = assay: Analgesic activity in Wistar rats assessed as increase in mechanical nociceptive threshold at 1 mg/kg, ip measured after 15 mins by paw pressure test; design: dose 1 mg/kg; in short: as §2
Rattus norvegicus [9] = assay: Analgesic activity in Wistar rats assessed as increase in latency of response to pain at 1 mg/kg, ip measured after 15 to 45 mins by hot plate test; design: dose 1 mg/kg; in short: as §1
Rattus norvegicus [10] = assay: Analgesic activity in Wistar rats assessed as increase in mechanical nociceptive threshold at 1 mg/kg, ip measured after 15 to 30 mins by paw pressure test; design: dose 1 mg/kg; in short: as §2

Structure (SMILES)	Activity (Rattus norvegicus [1])	Activity (Rattus norvegicus [2])	Activity (Rattus norvegicus [3])	Activity (Rattus norvegicus [4])	Activity (Rattus norvegicus [5])	Activity (Rattus norvegicus [6])	Activity (Rattus norvegicus [7])	Activity (Rattus norvegicus [8])	Activity (Rattus norvegicus [9])	Activity (Rattus norvegicus [10])
CC(C)C[C@H](NC(=O)[C@@H]1CCCN1)C(=O)NCC(N)=O (H-Pro-Leu-Gly-NH2)	inactive	inactive	inactive	inactive	inactive	inactive	Active	inactive		
CC(C)C[C@H](NC(=O)[C@]1(C(F)(F)F)CCCN1)C(=O)NCC(N)=O	inactive	inactive	inactive	inactive	inactive	inactive			inactive	Active
